# Measured values reported in ChEMBL document CHEMBL1129612, “New low-density lipoprotein receptor upregulators acting via a novel mechanism” (J Med Chem, 1996).
# Test system: HepG2
# Test: Compound was tested in vitro for up-regulation of low density lipoprotein (LDL) receptor in human hepatocytes (HepG2 cells) at a concentration 3 uM
# Format: functional
# How it was run: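 HepG2 cells (passage ≤10, DMEM with FCS, 5% CO2, 37 °C) plated at 10 000 cells/well and grown 3 days to 80% confluence. Compound at 3 µM added in DMEM with 1% BSA for 24 h. Cell-surface LDL receptors measured by fluorescence immunoassay: MAC-C7 antibody, then alkaline phosphatase-conjugated anti-mouse IgG, substrate ATTAPHOS. Cell number read by propidium iodide. Five replicates, mean % increase.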
row,SMILES,Activity
1,Cc1ccc(NC(=O)CCC2CCCCC2)cc1NC(=O)c1ccccc1O,0%
2,CC(=O)Oc1ccc(C(=O)Nc2cc(NC(=O)CCC3CCCCC3)ccc2C)cc1,82%
3,Cc1ccc(NC(=O)CCN2CCCCC2)cc1NC(=O)c1ccc(O)cc1,-2%
4,O=C(CCC1CCCCC1)Nc1ccc(Cl)c(NC(=O)c2ccc(O)cc2)c1,8%
5,CCCCCCCCC(=O)Nc1ccc(C)c(NC(=O)c2ccc(O)cc2)c1,-10%
6,Cc1ccc(NC(=O)CCC2CCCCC2)cc1/C=C(\C#N)c1ccc2c(c1)OCO2,108%
7,Cc1ccc2[nH]c(-c3cc(NC(=O)CCC4CCCCC4)ccc3C)nc2c1,91%
8,Cc1ccc(C(=O)NCCC2CCCCC2)cc1NC(=O)c1ccc(O)cc1,75%
9,O=C(CCC1CCCCC1)Nc1ccc(Br)c(NC(=O)c2ccc(O)cc2)c1,6%
10,Cc1ccc(NC(=O)NCC2CCCCC2)cc1NC(=O)c1ccc(O)cc1,10%
11,Cc1ccc(NC(=O)CCc2ccccc2)cc1NC(=O)c1ccc(O)cc1,-20%
12,Cc1ccc(NC(=O)CCC2CCCCC2)cc1NC(=O)c1ccc(CO)cc1,44%
13,Cc1ccc(NC(=O)CCC2CCCCC2)cc1C(=O)Nc1ccc(O)cc1,60%
14,Cc1ccc(NC(=O)CCCC2CCCCC2)cc1NC(=O)c1ccc(O)cc1,32%
15,CC(=O)Oc1ccc(C(=O)Nc2cccc(NC(=O)CCC3CCCCC3)c2)cc1,6%
16,Cc1ccc(NC(=O)CC2CCCCC2)cc1NC(=O)c1ccc(O)cc1,3%
17,Cc1ccc(NC(=O)CCC2CCCCC2)cc1-c1nc2cc(O)ccc2[nH]1,134%
18,COc1ccc(NC(=O)CCC2CCCCC2)cc1NC(=O)c1ccc(OC(C)=O)cc1,-13%
19,Cc1ccc(NC(=O)CCC2CCCCC2)cc1NC(=O)c1ccccc1,50%
20,Cc1ccc(NC(=O)OCC2CCCCC2)cc1NC(=O)c1ccc(O)cc1,16%
21,O=C(CCC1CCCCC1)Nc1ccc(F)c(NC(=O)c2ccc(O)cc2)c1,12%

row,SMILES,Activity
1,Cc1ccc(C(=O)CCCC2CCCCC2)cc1NC(=O)c1cccnc1,111%
2,Cc1ccc(NC(=O)CCC2CCCCC2)cc1-c1nc2ccccc2[nH]1,45%
3,Cc1ccc(NC(=O)CCC2CCCCC2)cc1NC(=O)c1ccc(N)cc1,58%
4,CC(=O)Oc1ccc(C(=O)Nc2cc(NC(=O)COC3CCCCC3)ccc2C)cc1,17%
5,Cc1ccc(NC(=O)CCC2CCCCC2)cc1NC(=O)c1ccc([N+](=O)[O-])cc1,11%
6,Cc1ccc(NC(=O)CCC2CCCCC2)cc1NC(=O)c1ccncc1,-5%
7,Cc1ccc(NC(=O)CCC2CCCCC2)cc1NC(=O)c1cccc(O)c1,59%
8,O=C(CCC1CCCCC1)Nc1ccc(O)c(NC(=O)c2ccc(O)cc2)c1,-3%
9,Cc1ccc(NC(=O)CCC2CCCCC2)cc1NC(=O)C1CCCCC1,0%
10,COC(=O)c1ccc(C(=O)Nc2cc(NC(=O)CCC3CCCCC3)ccc2C)cc1,3%
11,CC[C@H](C)C(=O)O[C@H]1C[C@@H](C)C=C2C=C[C@H](C)[C@H](CC[C@@H]3C[C@@H](O)CC(=O)O3)[C@H]21 [LOVASTATIN],70%
12,Cc1ccc(NC(=O)CCC2CCCCC2)cc1NCc1ccc(O)cc1,-11%
13,Cc1ccc(NC(=O)CCC2CCCCC2)cc1NC(=O)c1ccc(O)cc1,80%
14,Cc1ccc(NC(=O)CCC2CCCCC2)cc1NC(=O)c1cc[n+]([O-])cc1,7%
15,Cc1ccc(NC(=O)CCC2CCCC2)cc1NC(=O)c1ccc(O)cc1,25%
16,Cc1ccc(NC(=O)CCC2CCCCC2)cc1NC(=O)c1cccnc1,83%
17,Cc1ccc(C(=O)CCCC2CCCCC2)cc1NC(=O)c1ccc(O)cc1,10%
18,Cc1ccc(NC(=O)CCC2CCCCC2)cc1NC(=O)c1ccc2c(c1)OCO2,111%
19,Cc1ccc(NC(=O)CCC2CCCCC2)cc1/C=C(\C#N)c1cccnc1,126%
20,Cc1ccc(NC(=O)CCC2CCCCC2)cc1/C=C(\C#N)c1ccc(O)cc1,21%
